Laboratory results: ChEMBL document CHEMBL4609993, “The architecture of hydrogen and sulfur σ-hole interactions explain differences in the inhibitory potency of C-β-d-glucopyranosyl thiazoles, imidazoles and an N-β-d glucopyranosyl tetrazole for human liver glycogen phosphorylase and offer new insights to structure-based design” (Bioorg Med Chem, 2020)

Experiments:
[1] = Inhibition of rabbit muscle GPb using alpha-D-glucose-1-phosphate as substrate by Lineweaver-Burk plot analysis; parameters: species or system Oryctolagus cuniculus
[2] = Inhibition of rabbit muscle GPa using Glc-1-P as substrate incubated for 15 mins; parameters: species or system Oryctolagus cuniculus
[3] = biological target: T1, Glycogen phosphorylase, liver form (Homo sapiens, UniProt P06737); test: Inhibition of human liver GPa using Glc-1-P as substrate incubated for 15 mins
T1 sequence (P06737 whole entry): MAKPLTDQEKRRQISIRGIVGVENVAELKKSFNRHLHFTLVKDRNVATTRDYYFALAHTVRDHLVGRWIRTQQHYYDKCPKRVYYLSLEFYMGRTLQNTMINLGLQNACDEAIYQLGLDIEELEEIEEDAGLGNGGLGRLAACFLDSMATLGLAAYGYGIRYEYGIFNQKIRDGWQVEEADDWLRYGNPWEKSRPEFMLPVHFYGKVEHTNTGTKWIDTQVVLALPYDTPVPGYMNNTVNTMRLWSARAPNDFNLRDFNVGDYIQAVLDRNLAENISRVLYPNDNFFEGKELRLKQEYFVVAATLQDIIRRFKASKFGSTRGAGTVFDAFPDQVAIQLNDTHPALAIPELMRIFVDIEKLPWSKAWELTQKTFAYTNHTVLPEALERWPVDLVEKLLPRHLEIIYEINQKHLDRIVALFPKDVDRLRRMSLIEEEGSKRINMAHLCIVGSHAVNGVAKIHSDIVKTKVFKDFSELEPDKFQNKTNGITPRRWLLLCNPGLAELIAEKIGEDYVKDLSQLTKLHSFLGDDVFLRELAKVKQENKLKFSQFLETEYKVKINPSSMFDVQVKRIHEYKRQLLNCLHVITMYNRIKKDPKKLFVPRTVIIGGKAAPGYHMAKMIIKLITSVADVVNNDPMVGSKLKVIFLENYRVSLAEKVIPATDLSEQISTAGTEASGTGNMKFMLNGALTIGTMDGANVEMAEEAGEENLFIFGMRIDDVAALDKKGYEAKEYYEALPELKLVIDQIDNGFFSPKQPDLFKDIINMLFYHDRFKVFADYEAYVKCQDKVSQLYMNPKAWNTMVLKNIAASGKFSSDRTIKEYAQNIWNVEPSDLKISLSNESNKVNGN

[4] = system: HepG2; test: Cytotoxicity against human HepG2 cells assessed as reduction in cell viability at >200 uM incubated for 24 hrs by MTT assay; assay type: cell-based; conditions: hepg2, 24 h
[5] = Cytotoxicity against human HepG2 cells assessed as reduction in cell viability at 200 and 300 uM incubated for 3 hrs by MTT assay; assay type: cell-based; conditions: read-out: INH
[6] = biological target: T2, Glycogen phosphorylase, liver form (Homo sapiens) (UniProt P06737); test: Inhibition of GP in human HepG2 cells assessed as reduction in GP activity at 500 uM incubated for 3 hrs by Bradford reagent based assay relative to control; assay type: cell-based
T2 sequence (whole entry): T1 sequence (P06737 whole entry)
Summary of the method: (§1)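 HepG2 cells were seeded at 1.0×10^6 per 60 mm dish and attached for 16–18 h. Glycogen was loaded for 16–18 h with 10 nM dexamethasone, 25 mM glucose and 100 nM insulin. Cells were then exposed to inhibitor or vehicle for 3 h in 5 mM glucose plus 100 nM glucagon. Lysates were sonicated in Tris pH 7.5/Triton/PMSF and cleared at 12,000 g. GP activity (nmol/min/mg, Bradford protein) came from a linear fit of 5 time points.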

[7] = system: HepG2; test: Cytotoxicity against human HepG2 cells assessed as reduction in cell viability at 100 uM measured after 3 and 24 hrs by MTT assay; assay type: cell-based; conditions: hepg2, 24 h
[8] = biological target: T2, Glycogen phosphorylase, liver form (Homo sapiens); test: Inhibition of GP in human HepG2 cells assessed as reduction in GP activity at 100 uM incubated for 3 hrs by Bradford reagent based assay relative to control; assay type: cell-based; summary of the method: as §1
[9] = Inhibition of rabbit muscle GPb using Glc-1-P as substrate incubated for 15 mins; parameters: species or system Oryctolagus cuniculus
Summary of the method: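 Recombinant or rabbit muscle GP assayed by an earlier method. Initial velocities were taken from pseudo-first-order rate constants via the first-order rate equation. Ki came from non-linear regression with explicit weighting of apparent Km against inhibitor concentration, using 4–5 inhibitor levels per compound spanning 1–300 μM.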

[10] = biological target: T2, Glycogen phosphorylase, liver form (Homo sapiens); test: Inhibition of GP in human HepG2 cells assessed as reduction in GP activity at 335 uM incubated for 3 hrs by Bradford reagent based assay relative to control; assay type: cell-based; summary of the method: as §1

Row | SMILES | Ki [1] | Ki [2] | Ki [3] | Activity [4] | cytotoxicity at 3 h [5] | inhibition [6] | Activity [7] | inhibition [8] | Ki [9] | inhibition [10]
1 | OC[C@H]1O[C@@H](c2csc(-c3ccccc3)n2)[C@H](O)[C@@H](O)[C@@H]1O | 326 µM | 75.6 µM | 172 µM |  |  |  |  |  |  | 
2 | OC[C@H]1O[C@@H](c2nc(-c3ccccc3)n[nH]2)[C@H](O)[C@@H](O)[C@@H]1O |  | 1.74 µM |  |  |  |  |  |  |  | 
3 | OC[C@H]1O[C@@H](c2csc(-c3ccc4ccccc4c3)n2)[C@H](O)[C@@H](O)[C@@H]1O | 26.2 µM | 28 µM | 43.6 µM | Toxic | < 10% | < 25% |  |  |  | 
4 | OC[C@H]1O[C@@H](c2nc(-c3ccccc3)cs2)[C@H](O)[C@@H](O)[C@@H]1O |  | 157 µM | 180 µM |  |  |  |  |  |  | 
5 | OC[C@H]1O[C@@H](c2c[nH]c(-c3ccc4ccccc4c3)n2)[C@H](O)[C@@H](O)[C@@H]1O | 4.58 µM | 1.6 µM | 3.2 µM |  |  |  | Non-Toxic | 60% |  | 
6 | OC[C@H]1O[C@@H](c2nc(-c3ccc4ccccc4c3)cs2)[C@H](O)[C@@H](O)[C@@H]1O |  | 69.1 µM | 78 µM |  |  |  |  |  |  | 
7 | OC[C@H]1O[C@@H](n2nnc(-c3ccccc3)n2)[C@H](O)[C@@H](O)[C@@H]1O |  | 146 µM | 134 µM |  |  |  |  |  | 162 µM | 
8 | OC[C@H]1O[C@@H](c2c[nH]c(-c3ccccc3)n2)[C@H](O)[C@@H](O)[C@@H]1O | 68.6 µM | 17.7 µM | 25.9 µM | Toxic |  | 60% |  |  |  | 50%
